B1: Osa-1-4 twister ribozyme (parent)
chain: CCGCCUAACACUGCCAAUGCCGGUCCCAAGCCCGGAUAAAAGUGGAGGGGGCGG

The variants in this data set derive from B1. Description: self-cleavage, relative activity (ratio to wild type); higher = more cleavage; co-transcriptional. In a few lines:
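The 48 positions downstream of the cleavage site in a DNA template for a 54-nucleotide Oryza sativa twister ribozyme carried 97 % wild-type base and 1 % of each other base. After in vitro transcription (2 h, 37 °C) with co-transcriptional self-cleavage, the RNA was reverse-transcribed with a template-switching oligonucleotide, PCR-amplified and deep-sequenced. Relative activity is the fraction cleaved, judged by reads with or without upstream sequence and normalised to wild type.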
Turning to C25U C9U, the self-cleavage stood at 0.33.
Turning to C25U C9G, the self-cleavage turned out to be 0.18.
The result for C25U C9A reads 0.23; that for C25G C33U, 0.06; that for C25G C33A, 0.03.
The result for C25G C33G reads 0.04.
On to C25A G51C, for which the self-cleavage came out at 0.05.
C25A G51A: the self-cleavage was 0.1.
Take C25A G51U: the self-cleavage stood at 0.06.
As for C25U U12C, the figure is 0.09; as for C25U U12A, 0.18.
As for C25U U12G, the figure is 0.17.
As for C25A C26A, the figure is 0.04.
C25A C26G: the self-cleavage is 0.05.
As for C25A C26U, the figure is 0.08; as for C26A G53C, 0.02; as for C26A G53A, 0.06.
As for C26A G53U, the figure is 0.04; as for C25A G49A, 0.13.
As for C25A G49U, the figure is 0.82; as for C25A G49C, 0.04.
For C25U G53C, the self-cleavage stood at 0.06.
The result for C25U G53A reads 0.25; that for C25U G53U, 0.11; that for C25U G23U, 0.05.
As for C25U G23C, the figure is 0.06.
As for C25U G23A, the figure is 0.11.
For C26A C31A, the self-cleavage turned out to be 0.02.
As for C26A C31G, the figure is 0.03; as for C26A C31U, 0.06.
On to C25G G51C, for which the self-cleavage came out at 0.03.
The result for C25G G51A reads 0.07; that for C25G G51U, 0.04.
With C25A C31A, the self-cleavage was 0.04.
The result for C25A C31G reads 0.03; that for C25A C31U, 0.03; that for U24G U43G, 0.07.
As for U24G U43C, the figure is 0.03; as for C25A G42U, 0.03.
For the variant C25A G42C, the self-cleavage was determined as 0.04.
On to C25A G42A, for which the self-cleavage was 0.06.
As for C25U G47A, the figure is 0.09; as for C25U G47U, 0.07; as for C25U G47C, 0.06.
Turning to C26A G35C, the self-cleavage amounted to 0.04.
As for C26A G35A, the figure is 0.06.
The result for C26A G35U reads 0.04; that for C25U G49A, 0.77.
As to C25U G49U, the self-cleavage is 0.71.
The result for C25U G49C reads 0.06; that for C25A G35A, 0.18; that for C25A G35U, 0.09.
Regarding C25A G35C, the self-cleavage stood at 0.05.
As for C26A G30U, the figure is 0.01; as for C26A G30C, 0.02.
The result for C26A G30A reads 0.01; that for C26A G54A, 0.06.
For C25G G50C, the self-cleavage was 0.09.
The result for C25G G50U reads 0.11; that for C25G G50A, 0.12.
The result for C26A G49C reads 0.02.
The result for C26A G49U reads 0.02; that for C26A G49A, 0.02; that for C25U G13C, 0.02.
Consider C25U G13A, for which the self-cleavage was found to be 0.07.
As for C25U G13U, the figure is 0.03.
C25G G44U: the self-cleavage is 0.05.
As for C25G G44A, the self-cleavage turned out to be 0.06.
As for C25G G44C, the figure is 0.06; as for C25G C32U, 0.04.
The result for C25G C32G reads 0.09; that for C25G C32A, 0.03.
As for C25U G54A, the figure is 0.34; as for C25U G54U, 0.56.
For the variant C25U G54C, the self-cleavage was 0.31.
As for C25U G34C, the figure is 0.5.
The result for C25U G34A reads 0.85; that for C25U G34U, 0.77.
The result for C25A U43C reads 0.06; that for C25A U43G, 0.06.
For C25A U43A, the self-cleavage came to 0.06.
As for C25U G42U, the figure is 0.05; as for C25U G42A, 0.22.
For C25U G42C, the self-cleavage was found to be 0.11.
The result for C26A G34A reads 0.05; that for C26A G34U, 0.04; that for C26A G34C, 0.05.
The result for C25A U37A reads 0.11; that for C25A U37C, 0.14.
The result for C25A U37G reads 0.25.
In the case of C25A G47C, the self-cleavage is 0.03.
The result for C25A G47A reads 0.04.
The result for C25A G47U reads 0.04.
The result for C26A reads 0.06; that for C25G G22U, 0.06.
For the variant C25G G22C, the self-cleavage came out at 0.03.
The result for C25G G22A reads 0.09; that for C25A G44A, 0.05.
As for C25A G44C, the figure is 0.1.
The result for C25A G44U reads 0.06.
As for C26A C33G, the self-cleavage was determined as 0.02.
The result for C26A C33U reads 0.04.
As for C26A C33A, the self-cleavage was 0.05.
As for C26A G45C, the self-cleavage is 0.02.
As for C26A G45U, the figure is 0.02.
As for C26A G45A, the figure is 0.02; as for C25G U18G, 0.18; as for C25G U18C, 0.13.
The result for C25G U18A reads 0.08.
On to C25G G30C, for which the self-cleavage is 0.02.
For C25G G30A, the self-cleavage was found to be 0.02.
As for C25G G30U, the figure is 0.02.
The result for C25G U37C reads 0.12.
As to C25G U37A, the self-cleavage was determined as 0.12.
As for C25G U37G, the figure is 0.13; as for C25A G30C, 0.02.
In the case of C25A G30U, the self-cleavage was 0.02.
The result for C25A G30A reads 0.02.
As for C25G G48A, the figure is 0.04; as for C25G G48U, 0.02; as for C25G G48C, 0.03.
As for C26A G50A, the figure is 0.07.
For C26A G50C, the self-cleavage amounted to 0.05.
As for C26A G50U, the figure is 0.05; as for C26A G22A, 0.07.
The result for C26A G22U reads 0.05; that for C26A G22C, 0.02; that for C25A C32G, 0.05.
For the variant C25A C32U, the self-cleavage is 0.04.
For C25A C32A, the self-cleavage worked out at 0.08.
As for C25A C52A, the figure is 0.14; as for C25A C52U, 0.17; as for C25A C52G, 0.17.
The result for C25G G19C reads 0.03.
The result for C25G G19A reads 0.06; that for C25G G19U, 0.04; that for C25G G13A, 0.03.
In the case of C25G G13C, the self-cleavage stood at 0.01.
As for C25G G13U, the figure is 0.01; as for C25A G34U, 0.11.
For the variant C25A G34A, the self-cleavage is 0.11.
The result for C25A G34C reads 0.06; that for C26A C27U, 0.03; that for C26A C27A, 0.05.
With C26A C27G, the self-cleavage came out at 0.03.
As for C25A G22A, the figure is 0.15; as for C25A G22C, 0.03.
With C25A G22U, the self-cleavage stood at 0.07.
The result for C25A G54A reads 0.12.
The result for C25A G54C reads 0.08; that for C25A G54U, 0.28; that for C25A C9A, 0.05.
The result for C25A C9G reads 0.08.
Take C25A C9U: the self-cleavage came out at 0.06.
As for C25A G13C, the figure is 0.02; as for C25A G13A, 0.03.
The result for C25A G13U reads 0.02; that for C25A U24A, 0.04; that for C25A U24G, 0.04.
C25A U24C: the self-cleavage amounted to 0.04.
The result for C26A G51U reads 0.04.
For C26A G51C, the self-cleavage was 0.02.
C26A G51A: the self-cleavage turned out to be 0.06.
For C25A U12G, the self-cleavage came to 0.06.
The result for C25A U12A reads 0.06; that for C25A U12C, 0.04; that for C25A G23U, 0.03.
